Experimental findings from ChEMBL document CHEMBL3393023, “Benzimidazole-containing HCV NS5A inhibitors: effect of 4-substituted pyrrolidines in balancing genotype 1a and 1b potency” (Bioorg Med Chem Lett, 2015) are described below.

Molecules are shown by their SMILES.

For data set [1], the system named is Hepatitis C virus. The experiment in a line: Antiviral activity against Hepatitis C virus genotype 1a infected in W11.8 cells assessed as decrease in NS5A expression in replicon cell after 4 days by luminescence based ELISA. The class given is functional, Hepacivirus hominis. The note with it: subtype 1a, W11.8, 96 h. A general note: In antiviral work, replicon cells carry a viral genome segment that copies itself.

Data set [2] deals with Hepatitis C virus. The experiment in a line: Antiviral activity against Hepatitis C virus genotype 1b infected in human Huh-5.2 cells assessed as decrease in HCV replicon RNA replication after 4 days by luciferase assay. The class given is functional, cell-based, Hepacivirus hominis. The note with it: Huh-5-2, 96 h.
A short description of data set [3]: Cytotoxicity against human Huh7ET cells by [3H]-thymidine incorporation assay. The note with it: Huh7ET cells (Huh-7). The class given is cell-based. In a few lines: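 Huh-7 ET cells were exposed to 12 test-compound concentrations, each in duplicate. Viability was read by [3H]-thymidine incorporation and CC50 was derived from the curve. A run was accepted only when the positive-control CC50 fell within 40% of its mean value.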
For orientation: Uptake of a labelled nucleoside into DNA is a usual measure of proliferation.

With `COC(=O)N[C@H](C(=O)N1CCC[C@H]1c1nc2ccc(-c3ccc(-c4ccc5nc([C@@H]6CCCN6C(=O)[C@@H](NC(=O)OC)C(C)C)[nH]c5c4)s3)cc2[nH]1)C(C)C`, the EC50 – broadly, the concentration giving half of the maximal effect – in the data set with Hepatitis C virus [1] amounted to 0.94 nM; with Hepatitis C virus [2] it was 0.01 nM. In addition, half-maximal cytotoxicity in data set [3] (CC50) was put at 6 µM.

With `COC(=O)N[C@H](C(=O)N1CCC[C@H]1c1nc2ccc(-c3ccc(-c4ccc5nc([C@@H]6CCCN6C(=O)[C@@H](NC(=O)OC)C(C)C)[nH]c5c4)cc3)cc2[nH]1)C(C)C`, the concentration giving a half-maximal response (EC50) is 0.55 nM in the data set on Hepatitis C virus [1] and 0.012 nM in the data set on Hepatitis C virus [2]. In addition, the half-maximal cytotoxic concentration (CC50) – broadly, the concentration giving 50% cytotoxicity – in data set [3] was 6 µM.

For the compound `COC(=O)N[C@H](C(=O)N1CCC[C@H]1c1ncc(-c2ccc(-c3ccc(-c4ccc5nc([C@@H]6CCCN6C(=O)[C@@H](NC(=O)OC)C(C)C)[nH]c5c4)cc3)cc2)[nH]1)C(C)C`, the EC50 in the data set on Hepatitis C virus [1] came out at 0.139 nM; in the data set with Hepatitis C virus [2], 0.013 nM.

Regarding `COC(=O)N[C@H](C(=O)N1CCC[C@H]1c1nc2ccc(-c3ccc4nc([C@@H]5CCCN5C(=O)[C@@H](NC(=O)OC)C(C)C)[nH]c4c3)cc2[nH]1)C(C)C`, the EC50 in the data set on Hepatitis C virus [1] is > 2000 nM; in the data set with Hepatitis C virus [2], 26 nM. In addition, the CC50 in data set [3] is > 20 µM.

Regarding `COC(=O)N[C@H](C(=O)N1CCC[C@H]1c1nc2ccc(C#Cc3ccc4nc([C@@H]5CCCN5C(=O)[C@@H](NC(=O)OC)C(C)C)[nH]c4c3)cc2[nH]1)C(C)C`, the EC50 in the data set on Hepatitis C virus [1] stood at 28 nM; in the data set on Hepatitis C virus [2], 0.022 nM. The CC50 in data set [3] was > 20 µM.

With `COC(=O)N[C@H](C(=O)N1CCC[C@H]1c1nc2ccc(C#CC#Cc3ccc4nc([C@@H]5CCCN5C(=O)[C@@H](NC(=O)OC)C(C)C)[nH]c4c3)cc2[nH]1)C(C)C`, the figures for the EC50 in the data set on Hepatitis C virus [1] and with Hepatitis C virus [2] were 18 nM and 0.024 nM, respectively. In data set [3], the half-maximal cytotoxic concentration (CC50) worked out at 13 µM.

For the compound `COC(=O)N[C@H](C(=O)N1CCC[C@H]1c1nc2cc(CCc3ccc4[nH]c([C@@H]5CCCN5C(=O)[C@@H](NC(=O)OC)C(C)C)nc4c3)ccc2[nH]1)C(C)C`, the EC50 in the data set with Hepatitis C virus [1] worked out at 688 nM; in the data set on Hepatitis C virus [2], 0.076 nM. Further, the CC50 in data set [3] was > 20 µM.

In the case of `COC(=O)N[C@H](C(=O)N1CCC[C@H]1c1nc2cc(-c3cccc(-c4ccc5[nH]c([C@@H]6CCCN6C(=O)[C@@H](NC(=O)OC)C(C)C)nc5c4)c3)ccc2[nH]1)C(C)C`, the EC50 in the data set on Hepatitis C virus [1] was 378 nM; in the data set with Hepatitis C virus [2], 20 nM. The compound further came in with a CC50 in data set [3] of 6 µM.

For `COC(=O)N[C@H](C(=O)N1CCC[C@H]1c1nc2cc(-c3ccc(-c4ccc5[nH]c([C@@H]6CCCN6C(=O)[C@@H](NC(=O)OC)C(C)C)nc5c4)c(C)c3)ccc2[nH]1)C(C)C`, the EC50 came to 0.84 nM in the data set on Hepatitis C virus [1] and 0.006 nM in the data set with Hepatitis C virus [2]. In data set [3], the CC50 was found to be 3 µM.

For the compound `COC(=O)N[C@H](C(=O)N1CCC[C@H]1c1nc2cc(-c3ccc(-c4ccc5nc([C@@H]6CCCN6C(=O)[C@@H](NC(=O)OC)C(C)C)[nH]c5c4)cc3OC)ccc2[nH]1)C(C)C`, the EC50 came out at 0.36 nM with Hepatitis C virus [1] and 0.013 nM in the data set with Hepatitis C virus [2]. In data set [3], the CC50 turned out to be 6 µM.

As to `COC(=O)N[C@H](C(=O)N1CCC[C@H]1c1nc2cc(-c3ccc(-c4ccc5[nH]c([C@@H]6CCCN6C(=O)[C@@H](NC(=O)OC)C(C)C)nc5c4)c(F)c3)ccc2[nH]1)C(C)C`, the EC50 in the data set on Hepatitis C virus [1] was determined as 0.84 nM; in the data set with Hepatitis C virus [2], 0.012 nM. Further, the CC50 in data set [3] was found to be 6 µM.

For `COC(=O)N[C@H](C(=O)N1CCC[C@H]1c1nc2cc(-c3cc(C)c(-c4ccc5[nH]c([C@@H]6CCCN6C(=O)[C@@H](NC(=O)OC)C(C)C)nc5c4)cc3C)ccc2[nH]1)C(C)C`, the EC50 with Hepatitis C virus [1] turned out to be 0.9 nM; in the data set on Hepatitis C virus [2] it was 0.006 nM. The compound also had a CC50 in data set [3] of 5 µM.

For the compound `COC(=O)N[C@H](C(=O)N1CCC[C@H]1c1nc2cc(-c3ccc(-c4ccc5[nH]c([C@@H]6CCCN6C(=O)[C@@H](NC(=O)OC)C(C)C)nc5c4)c(C)c3C)ccc2[nH]1)C(C)C`, the figures for the EC50 in the data set on Hepatitis C virus [1] and in the data set with Hepatitis C virus [2] were 2.9 nM and 0.01 nM, respectively. For the same compound, in data set [3], the CC50 was 7 µM.

As to `COC(=O)N[C@H](C(=O)N1C[C@@H](F)C[C@H]1c1nc2cc(-c3ccc(-c4ccc5[nH]c([C@@H]6C[C@H](F)CN6C(=O)[C@@H](NC(=O)OC)C(C)C)nc5c4)cc3)ccc2[nH]1)C(C)C`, the values for the EC50 in the data set with Hepatitis C virus [1] and in the data set with Hepatitis C virus [2] were 4.9 nM and 0.082 nM, respectively. Also, it took 11 µM to reach half-maximal cytotoxicity in data set [3] (CC50).

`COC(=O)N[C@H](C(=O)N1C[C@H](F)C[C@H]1c1nc2cc(-c3ccc(-c4ccc5[nH]c([C@@H]6C[C@@H](F)CN6C(=O)[C@@H](NC(=O)OC)C(C)C)nc5c4)cc3)ccc2[nH]1)C(C)C`: the concentration for a half-maximal effect (EC50) in the data set on Hepatitis C virus [1] turned out to be 1.1 nM; with Hepatitis C virus [2], 0.018 nM. For the same compound, the CC50 in data set [3] came out at 14 µM.

For `COC(=O)N[C@H](C(=O)N1CC(F)(F)C[C@H]1c1nc2cc(-c3ccc(-c4ccc5[nH]c([C@@H]6CC(F)(F)CN6C(=O)[C@@H](NC(=O)OC)C(C)C)nc5c4)cc3)ccc2[nH]1)C(C)C`, the EC50 in the data set on Hepatitis C virus [1] came to 0.5 nM; in the data set with Hepatitis C virus [2], 0.004 nM. This compound also showed a CC50 in data set [3] of 13 µM.

As for `COC(=O)N[C@H](C(=O)N1C[C@H](O)C[C@H]1c1nc2cc(-c3ccc(-c4ccc5[nH]c([C@@H]6C[C@@H](O)CN6C(=O)[C@@H](NC(=O)OC)C(C)C)nc5c4)cc3)ccc2[nH]1)C(C)C`, the EC50 amounted to 15 nM with Hepatitis C virus [1] and 0.1 nM in the data set with Hepatitis C virus [2]. In addition, in data set [3], the CC50 is > 20 µM.

For `COC(=O)N[C@H](C(=O)N1C[C@H](OC)C[C@H]1c1nc2cc(-c3ccc(-c4ccc5[nH]c([C@@H]6C[C@@H](OC)CN6C(=O)[C@@H](NC(=O)OC)C(C)C)nc5c4)cc3)ccc2[nH]1)C(C)C`, the EC50 with Hepatitis C virus [1] came to 1.22 nM; with Hepatitis C virus [2] it was 0.034 nM. Besides, the midpoint of cytotoxicity in data set [3], the CC50, lay at 6 µM.

For `COC(=O)N[C@H](C(=O)N1C[C@@H](OC)C[C@H]1c1nc2cc(-c3ccc(-c4ccc5[nH]c([C@@H]6C[C@H](OC)CN6C(=O)[C@@H](NC(=O)OC)C(C)C)nc5c4)cc3)ccc2[nH]1)C(C)C`, the EC50 amounted to 0.053 nM in the data set on Hepatitis C virus [1] and 0.031 nM with Hepatitis C virus [2]. Also, the CC50 in data set [3] is > 20 µM.

On to `COC(=O)N[C@H](C(=O)N1C[C@H](C)C[C@H]1c1nc2cc(-c3ccc(-c4ccc5[nH]c([C@@H]6C[C@@H](C)CN6C(=O)[C@@H](NC(=O)OC)C(C)C)nc5c4)cc3)ccc2[nH]1)C(C)C`, for which the figures for the EC50 with Hepatitis C virus [1] and in the data set with Hepatitis C virus [2] were 0.028 nM and 0.007 nM, respectively. This compound also displayed a CC50 in data set [3] of 14 µM.

For the compound `COC(=O)N[C@H](C(=O)N1C[C@@H](C)C[C@H]1c1nc2cc(-c3ccc(-c4ccc5[nH]c([C@@H]6C[C@H](C)CN6C(=O)[C@@H](NC(=O)OC)C(C)C)nc5c4)cc3)ccc2[nH]1)C(C)C`, the EC50 amounted to 0.026 nM with Hepatitis C virus [1] and 0.037 nM in the data set on Hepatitis C virus [2]. Moreover, the CC50 in data set [3] is > 20 µM.

For `COC(=O)N[C@H](C(=O)N1C[C@@H](C(F)(F)F)C[C@H]1c1nc2cc(-c3ccc(-c4ccc5[nH]c([C@@H]6C[C@H](C(F)(F)F)CN6C(=O)[C@@H](NC(=O)OC)C(C)C)nc5c4)cc3)ccc2[nH]1)C(C)C`, the EC50 is 0.03 nM with Hepatitis C virus [1] and 0.005 nM with Hepatitis C virus [2]. This compound also showed a CC50 in data set [3] of 13 µM.

Regarding `CC[C@H]1C[C@@H](c2nc3cc(-c4ccc(-c5ccc6[nH]c([C@@H]7C[C@H](CC)CN7C(=O)[C@@H](NC(=O)OC)C(C)C)nc6c5)cc4)ccc3[nH]2)N(C(=O)[C@@H](NC(=O)OC)C(C)C)C1`, the EC50 turned out to be 0.085 nM in the data set with Hepatitis C virus [1] and 0.019 nM in the data set on Hepatitis C virus [2]. In data set [3], the CC50 was > 20 µM.

As to `COC(=O)N[C@H](C(=O)N1CC(C)(C)C[C@H]1c1nc2cc(-c3ccc(-c4ccc5[nH]c([C@@H]6CC(C)(C)CN6C(=O)[C@@H](NC(=O)OC)C(C)C)nc5c4)cc3)ccc2[nH]1)C(C)C`, the EC50 with Hepatitis C virus [1] amounted to 0.03 nM; in the data set on Hepatitis C virus [2] it was 0.011 nM. For the same compound, the CC50 in data set [3] is > 20 µM.

Regarding `COC(=O)N[C@H](C(=O)N1C[C@@H](C)C[C@H]1c1nc2cc(C#CC#Cc3ccc4[nH]c([C@@H]5C[C@H](C)CN5C(=O)[C@@H](NC(=O)OC)C(C)C)nc4c3)ccc2[nH]1)C(C)C`, the EC50 with Hepatitis C virus [1] came to 0.018 nM; in the data set with Hepatitis C virus [2], 0.024 nM.
